# Values joined by “and” are separate entries in the source; they are usually repeats but may differ in a detail not shown here. Identical values can stand only once. Like-named read-outs stand apart in the source and are kept apart here.
# Legend:
# [1] = Rat plasma equilibrium dialysis; type: in vitro ADME; conditions: pH 7.4
# Summary of the method: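 Rat plasma spiked with test compound to a final 2 μM. Dialysed in a 96-well equilibrium dialyser, plasma on one side and blank phosphate buffer (pH 7.4) on the other. Incubated 20 h at 37 °C under 5% CO2. The unbound fraction was determined from the two sides.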
# CYP3A4 [2] = target: T1, CYP3A4 (Homo sapiens, UniProt P08684); type: biochemical
# CYP3A4 [3] = target: T1, CYP3A4; test: Stopped-flow binding kinetics of ligand to purified CYP3A4; conditions: for k2: dissociation rate from KS=k2/k1
# [4] = Rat pharmacokinetics of PPT alone; type: in vivo
# CYP3A4 [5] = target: T1, CYP3A4; test: Spectral MIC formation in CYP3A4 baculosomes, SVD and kinetic modeling; type: biochemical
# rat CYP3A = type: biochemical
# CYP3A4 [6] = target: T1, CYP3A4; test: In vitro TDI assay in pooled HLM; type: biochemical
# [7] = 3A4 baculosomes, Figure 3 scheme
# [8] = baculosomes, end of kinetic experiment (~30 min), 100 μM PPT
# T1 sequence (P08684 whole entry): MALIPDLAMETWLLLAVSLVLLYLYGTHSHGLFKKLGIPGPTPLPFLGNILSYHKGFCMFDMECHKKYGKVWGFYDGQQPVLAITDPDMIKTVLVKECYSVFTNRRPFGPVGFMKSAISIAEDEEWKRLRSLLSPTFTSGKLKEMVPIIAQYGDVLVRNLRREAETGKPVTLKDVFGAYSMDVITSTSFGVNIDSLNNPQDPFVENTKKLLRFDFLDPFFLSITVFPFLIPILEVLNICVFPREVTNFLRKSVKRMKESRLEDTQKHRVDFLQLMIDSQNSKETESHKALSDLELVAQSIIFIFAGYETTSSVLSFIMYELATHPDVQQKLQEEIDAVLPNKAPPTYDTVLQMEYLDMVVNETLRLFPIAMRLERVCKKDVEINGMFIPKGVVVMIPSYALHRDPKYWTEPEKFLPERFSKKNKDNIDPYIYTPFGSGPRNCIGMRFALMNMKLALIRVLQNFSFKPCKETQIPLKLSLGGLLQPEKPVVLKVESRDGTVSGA
structure (smiles),measurement,setting,value
"COc1cc([C@@H]2c3cc4c(cc3[C@H](O)[C@H]3COC(=O)[C@H]23)OCO4)cc(OC)c1OC [PPT, Podophyllotoxin]","fraction unbound at 20 h, 2 μM",[1],0.044 ± 0.006
same,"k4 (carbene release, enzyme regeneration)","CYP3A4 [2]; HLM, Figure 3 scheme",0.0195 ± 0.000 min⁻¹
same,k6 (P420 formation from EI),"CYP3A4 [2]; HLM, Figure 3 scheme",0.0506 ± 0.0401 min⁻¹
same,k7 (P420 degradation),"CYP3A4 [2]; HLM, Figure 3 scheme",0 min⁻¹
same,k3 (Fe3+:carbene formation),"CYP3A4 [2]; HLM, Figure 3 scheme, listed as carries footnote b: fixed value",1.134 ± 0.156 min⁻¹
same,fraction of cytochrome P450 in the Fe2+:carbene form,"CYP3A4 [2]; HLM, end of the experiments",17.2 ± 2.2%
same,fraction of cytochrome P450 in the P420 form,"CYP3A4 [2]; HLM, end of the experiments",24.0 ± 2.1%
same,fraction of cytochrome P450 in the free form,"CYP3A4 [2]; HLM, end of the experiments",40.7 ± 7.3%
same,net rate constant for Fe2+:carbene formation (enzyme inactivation),CYP3A4 [2]; spectral MIC formation experiments in HLM,0.020 min⁻¹
same,k2,CYP3A4 [3]; used for 3A4 baculosomes model,10600 min⁻¹
same,k2,CYP3A4 [3]; used for HLM model,10600 min⁻¹
same,experimentally determined on-rate (k1) used in the TDI model,CYP3A4 [3]; fixed in the TDI model fitting,270 µM/s
same,k1,"CYP3A4 [3]; from binding kinetic experiment, used for HLM model",1080 min⁻¹
same,"mean Cmax,unbound","[4]; PPT alone, 2-compartmental model",0.17 µM
same,Cmax,"[4]; male, Sprague-Dawley, plasma",3.94 µM
same,half-life,"[4]; male, Sprague-Dawley, plasma",37 min
same,k3 (Fe3+:carbene formation),"CYP3A4 [5]; 3A4 baculosomes, 100 μM PPT, Figure 3 scheme, footnote b: fixed value",1.8 min⁻¹
same,"k4 (carbene release, enzyme regeneration)",CYP3A4 [5]; [7],0.0780 ± 0.0186 min⁻¹
same,k5 (reduction to Fe2+:carbene),CYP3A4 [5]; [7],0.0804 ± 0.0228 min⁻¹
same,k6 (P420 formation from EI),CYP3A4 [5]; [7],0.1224 ± 0.0252 min⁻¹
same,k7 (P420 degradation),CYP3A4 [5]; [7],0.0636 ± 0.0048 min⁻¹
same,fraction of total P450 as free P450,CYP3A4 [5]; [8],15.0 ± 0.8%
same,fraction of total P450 in the inactivated form (Fe2+:carbene),CYP3A4 [5]; [8],52.0 ± 5.8%
same,"enzyme regeneration through carbene release, baculosomes versus HLM",CYP3A4 [5]; faster in baculosomes than in HLM,about 3 fold
same,k6/KI2,rat CYP3A,6.1e+07 ± 1.68e+07 M⁻¹ s⁻¹
same,k7,rat CYP3A,0.12 ± 0.02 min⁻¹ and 0.11 ± 0.02 min⁻¹
same,k3,CYP3A4 [6]; Q model,95.3 ± 1.7 min⁻¹
same,k5,CYP3A4 [6]; Q model,3.89e+07 ± 1.63e+07 M⁻¹ s⁻¹
same,k7,CYP3A4 [6]; Q model,0.23 ± 0.07 min⁻¹
same,k8,CYP3A4 [6]; Q model,0.081 ± 0.012 min⁻¹
same,k10,CYP3A4 [6]; Q model,0.011 ± 0.001 min⁻¹
same,α,CYP3A4 [6]; Q model,0.21 ± 0.08
same,k5,CYP3A4 [6]; QI model,5.618e+07 ± 2.612e+07 M⁻¹ s⁻¹
same,k8,CYP3A4 [6]; QI model,0.15 ± 0.04 min⁻¹
same,k9,CYP3A4 [6]; QI model,0.011 ± 0.001 min⁻¹
same,k10,CYP3A4 [6]; QI model,0.017 ± 006 min⁻¹
same,α,CYP3A4 [6]; QI model,0.16 ± 0.07
same,k3,"CYP3A4 [6]; QI model (ESI-QI scheme, Figure 5a)",94.9 ± 1.6 min⁻¹
same,k7,"CYP3A4 [6]; QI model, Fe3+:carbene formation",0.50 ± 0.23 min⁻¹

# Reference: paper PMC5059843 (Molecular pharmaceutics, 2016)
